Measurements from ChEMBL document CHEMBL2146419, “Effects of polyphenol compounds on influenza A virus replication and definition of their mechanism of action” (Bioorg Med Chem, 2012).
Calls of active or inactive are those of the source. No cut-off for these calls is given here.

Tests used:
Influenza A virus = assay: Antiviral activity against Influenza virus A/Puerto Rico/8/34 H1N1 infected in dog MDCK cells at 20 ug/mL incubated for 6 hrs post-infection followed by compound washout measured after 24 hrs by hemagglutininating unit assay relative to control; format: functional, A/Puerto Rico/8/1934(H1N1)
Procedure, shortened: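 Compound added to PR8-infected MDCK cells immediately after virus challenge, then removed at 2, 4, 6, 8 or 24 h p.i. Supernatant virus yield was measured by HAU at 24 h p.i. and expressed as a percentage of DMSO-treated control infected cells. Means of two experiments, each in duplicate.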

MDCK = assay: Inhibition of PKC/p38MAPK-mediated nuclear-cytoplasmic viral nucleoprotein export in dog MDCK cells infected with Influenza virus A/Puerto Rico/8/34 H1N1 measured at 8 hrs post-infection by inmmunofluorescence; format: cell-based; conditions: Canis lupus familiaris
Procedure, shortened: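 MDCK cells were infected with PR8 at 1 M.O.I. for single-cycle replication. At 8 h p.i. cells were fixed, permeabilized and stained with DAPI, then with anti-NP primary and FITC-conjugated secondary antibody. NP localization was assessed by fluorescence microscopy.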

SMILES | Activity (Influenza A virus) [%] | inhibition (MDCK)
O=C1/C(=C/c2ccc(O)c(O)c2)COC/C1=C\c1ccc(O)c(O)c1 | 30 | –
O=C(/C=C/c1ccc(O)cc1)c1ccc(O)cc1O [ISOLIQUIRITIGENIN] | – | Active
